We go through 167 variants from the RNAGym collection of RNA variant scans (doi:10.1126/science.aae0568).

Fewer inactive variants are shown than the library holds.

The labels stand for the following.
B1: tRNA (parent)
chain: GUUCCGUUGGCGUAAUGGUAACGCGUCUCCCUCCUAAGGAGAAGACUGCGGGUUCGAGUCCCGUACGGAACG

Variants of B1 are the subject of this data set. As to the kind of experiment: yeast fitness relative to wild type (ratio to wild type); higher = fitter; tRNA-Arg(CCU), competitive growth, 37 C, YPD. A digest of the protocol:
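Genotype frequency changes were the basis for Darwinian fitness relative to wild type. The frequencies came from 100-nucleotide paired-end sequencing of gene amplicons from the start population and each end population of pooled yeast strains with tRNA-Arg(CCU) gene variants at the native locus. Competition ran in YPD at 37°C for 24 hours in six replicates, genotypes needed ≥ 100 starting reads, and estimates < 0.5 were set to 0.5.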
Consider C27A A43C G44U, for which the yeast fitness worked out at 0.514.
In the case of U26G C66G, the yeast fitness was determined as 0.677.
The result for C27A C31G C61U reads 0.669.
Take C27A A40C A45U A57U A70U: the yeast fitness was determined as 0.588.
The result for U26G U32A G63A reads at most 0.5; that for U26G U32C, 0.821.
For C27A A36G C46A G50A G51C the value was at most 0.5.
Turning to C27A A36U A37U A65U A70G, the yeast fitness is at most 0.5.
As to C27A G38C G68U, the yeast fitness was at most 0.5.
For C27A A42U G67C A69C, the yeast fitness is 0.726.
For C27A C60G the value was 0.657.
Consider C27A C49G U53A C62A, for which the yeast fitness was 0.571.
Take C27A C29U C46A: the yeast fitness came to 0.684.
For C27A A36U the value was 0.802.
Regarding C27A C34U C62U U64C, the yeast fitness was at most 0.5.
With C27A A45C C49A C61U, the yeast fitness was at most 0.5.
The result for U26G G56A G67A reads 0.529.
C27A A42C C60U: the yeast fitness is at most 0.5.
For U26G C46G A65C, the yeast fitness amounted to 0.563.
The result for C27A C31U C33A A42U G67A reads at most 0.5.
For C27A A45C G56C C60U G68U the value was at most 0.5.
For the variant C27A C33U G52C C62G, the yeast fitness was found to be 0.579.
In the case of U26G G39C G58A C66U, the yeast fitness is at most 0.5.
With C27A G41A U47A, the yeast fitness is at most 0.5.
On to C27A A69C, for which the yeast fitness stood at 0.875.
For U26G G67A the value was 0.81; for C27A A43C, 0.939.
The result for C27A A43U reads 1.03; that for C27A A43G, 0.778.
The result for C27A A36C A40G C62A reads at most 0.5.
Take U26G C34U G44C G56A: the yeast fitness was at most 0.5.
For C27A A57G the value was 0.787; for C27A A57C, 0.669; for C27A A57U, 0.737.
C27A G41C A43C: the yeast fitness came out at 0.504.
As to C27A A45U C60G A65U, the yeast fitness turned out to be 0.54.
Consider C27A C34G G38A G63C, for which the yeast fitness is at most 0.5.
The result for C27A C34U reads 0.598.
The result for C27A C34G A40G A65G reads 0.799; that for C27A A36G A70U, 0.561.
For the variant C27A A40G, the yeast fitness was 0.843.
As to C27A A40C, the yeast fitness was 0.775.
The result for C27A G38C A40U U53A reads at most 0.5.
On to U26G U35A G41A C46U G68A, for which the yeast fitness was at most 0.5.
For C27A A40G A42U C61G the value was at most 0.5; for C27A C29U A40G, at most 0.5.
C27A C49U: the yeast fitness was 0.826.
For C27A C49A the value was 0.749.
Turning to C27A C30A U35C C46G, the yeast fitness was at most 0.5.
The result for C27A C55U reads 0.662; that for C27A C46U A70U, 0.733.
For U26G G44A A69U the value was 0.673; for C27A A37C A43G C55G, at most 0.5; for C27A C30U A57C C62U, at most 0.5.
In the case of C27A C46U G52A, the yeast fitness was determined as 0.644.
The result for C27A C33U reads 0.799.
The result for C27A C33G reads 0.711; that for U26G C34U A40G G51A, at most 0.5.
For C27A A37C the value was 0.597; for C27A A37G, 0.737; for C27A G41A U47A A69U, at most 0.5.
In the case of U26G C46U, the yeast fitness amounted to 1.01.
For C27A C30A A43C C62G the value was at most 0.5; for U26G C55G A65C A70U, at most 0.5; for C27A G41A A45U U59G, at most 0.5.
The result for C27A C31A C46G reads 0.688.
Take C27A C30U C33G A37C A57U: the yeast fitness is at most 0.5.
For C27A C29U C61U the value was at most 0.5; for C27A A43C C60A, at most 0.5.
The result for U26G C60A reads 0.593; that for C27A A40C C46A, 0.597.
For C27A C30G C49U G56C C66U the value was at most 0.5; for U26G U32A G51A, at most 0.5.
With C27A C30A C66A, the yeast fitness amounted to 0.561.
In the case of C27A C31A A37C C46G, the yeast fitness is at most 0.5.
The result for C27A C66U reads 0.868.
As to C27A C66A, the yeast fitness came out at 0.565.
C27A C66G: the yeast fitness worked out at 0.673.
The result for C27A A42G U54C reads at most 0.5.
The result for C27A C62U A65C reads 0.63; that for C27A A36U A37U A65G, at most 0.5.
As for U26G G44A, the yeast fitness worked out at 0.87.
Regarding C27A A42G, the yeast fitness came to 0.791.
The result for C27A A42C reads 0.751; that for C27A A43C U47C, 0.594; that for C27A C33A C46A G63C, at most 0.5.
Regarding C27A C34A G67U A69C, the yeast fitness is at most 0.5.
In the case of U26G C34U C49A G51A A69U, the yeast fitness is at most 0.5.
Take C27A G48A: the yeast fitness came out at 0.995.
The result for C27A A45C G50C A65C reads at most 0.5; that for C27A A40C A43G, at most 0.5; that for U26G G48A C61U A70U, 0.68.
For C27A C33A A42U the value was 0.619; for U26G U28A, 0.62; for C27A C31A C49U G58C C62U U64A, at most 0.5.
For C27A G44C G51A the value was at most 0.5; for C27A C61U, 0.891; for C27A C61G, 0.665.
For the variant C27A C33G A45C, the yeast fitness was 0.53.
For C27A C31G A65U the value was 0.679.
For C27A C33U G44C A45U G50C G67A the value was at most 0.5; for C27A A45U G56A C60U, at most 0.5.
For U26G C33G C34G A40U G68A the value was at most 0.5; for C27A G39C C55G, at most 0.5; for C27A C31G A65U A70G, at most 0.5.
In the case of C27A G39C A57U, the yeast fitness is at most 0.5.
Take U26G U59A: the yeast fitness was found to be 0.663.
For U26G U59G the value was 0.704; for C27A C30U C33G, 0.634.
For the variant C27A C31A G52A U54C G58C A70G, the yeast fitness is at most 0.5.
With C27A C31G, the yeast fitness is 0.957.
For U26G U35C the value was 0.657.
Consider U26G U35A, for which the yeast fitness was 0.589.
For U26G G58C the value was 0.696; for U26G G58A, 0.881.
On to U26G C46G C55G, for which the yeast fitness was at most 0.5.
The result for U26G C31U U54A reads 0.569.
The result for C27A G50A reads 0.848.
The result for U26G G39A C46G G68A reads 0.522; that for U26G U28A U53A, at most 0.5.
On to C27A A42U G67C, for which the yeast fitness was found to be 0.613.
Take C27A G44A A69C: the yeast fitness was at most 0.5.
For C27A C30U the value was 0.7.
As to C27A C30G, the yeast fitness stood at 0.634.
The result for C27A C31G A57C U64A G68A reads at most 0.5.
As for C27A A42C G67C A69C, the yeast fitness was at most 0.5.
The result for U26G G67C G68A reads at most 0.5; that for C27A A36U A37U, 0.638; that for C27A C62A, 0.699.
For C27A C46A the value was 0.907; for C27A C46U, 1.05; for C27A A45C G68A, 0.619.
For U26G G44C G58A G68C the value was 0.529; for C27A A45G, 0.874.
In the case of C27A A45C, the yeast fitness was determined as 0.796.
For C27A A37U C60U G63A the value was 0.707.
For C27A G41C A43C A45U the value was at most 0.5.
As for C27A C29U C49U, the yeast fitness is at most 0.5.
For the variant C27A C34G A42G G50A C62G, the yeast fitness was at most 0.5.
For C27A A65U G67C the value was 0.613; for C27A C31G A45C C55U, at most 0.5.
Regarding C27A C29A, the yeast fitness amounted to 0.589.
Regarding C27A C29U, the yeast fitness worked out at 0.766.
The result for U26G G41A reads 0.794; that for U26G C61U, 0.864; that for C27A A36G A42G C66U, at most 0.5.
The result for C27A A40G C46G C62G reads 0.687.
As to U26G U35A A69G A70G, the yeast fitness is 0.732.
In the case of C27A A42C A57G, the yeast fitness was at most 0.5.
For C27A G41C A43C A69U the value was at most 0.5; for U26G C61U G63C A65G, 0.799.
For C27A A45G G68C, the yeast fitness was at most 0.5.
The result for C27A C30U G44C reads at most 0.5; that for C27A C31A A69U, 0.567.
Consider U26G G56A G68U A69U, for which the yeast fitness is at most 0.5.
On to C27A G44C U59A, for which the yeast fitness is at most 0.5.
On to C27A C61U G68C, for which the yeast fitness was at most 0.5.
For C27A A65C the value was 0.878; for C27A A65G, 1.02; for C27A C34U A42U G50C G58A G68C A69G, at most 0.5.
Regarding C27A C55U A57C C61A C62G, the yeast fitness is at most 0.5.
Take C27A A70G: the yeast fitness was 0.857.
On to C27A C31G C46U, for which the yeast fitness stood at 0.621.
The result for C27A A36C A42U U64G reads at most 0.5.
Consider C27A C33U A42U, for which the yeast fitness is at most 0.5.
For C27A C34U A42C U53G, the yeast fitness is at most 0.5.
The result for U26G C33A A42U C55G reads 0.556.
